ChEMBL document CHEMBL1139833, “Synthesis and metabotropic glutamate receptor activity of S-oxidized variants of (-)-4-amino-2-thiabicyclo-[3.1.0]hexane-4,6-dicarboxylate: identification of potent, selective, and orally bioavailable agonists for mGlu2/3 receptors” (J Med Chem, 2007)
The source made the active and inactive calls. The rule behind the calls is not given here.

Assays:
[1] = biological target: Metabotropic glutamate receptor 7 (Homo sapiens) (UniProt Q14831); assay: Antagonist activity against human mGluR7a assessed as effect on cAMP production in RGT cells upto 100 uM; format: functional, cell-based
Sequence of Metabotropic glutamate receptor 7 (Homo sapiens) (Q14831 whole entry): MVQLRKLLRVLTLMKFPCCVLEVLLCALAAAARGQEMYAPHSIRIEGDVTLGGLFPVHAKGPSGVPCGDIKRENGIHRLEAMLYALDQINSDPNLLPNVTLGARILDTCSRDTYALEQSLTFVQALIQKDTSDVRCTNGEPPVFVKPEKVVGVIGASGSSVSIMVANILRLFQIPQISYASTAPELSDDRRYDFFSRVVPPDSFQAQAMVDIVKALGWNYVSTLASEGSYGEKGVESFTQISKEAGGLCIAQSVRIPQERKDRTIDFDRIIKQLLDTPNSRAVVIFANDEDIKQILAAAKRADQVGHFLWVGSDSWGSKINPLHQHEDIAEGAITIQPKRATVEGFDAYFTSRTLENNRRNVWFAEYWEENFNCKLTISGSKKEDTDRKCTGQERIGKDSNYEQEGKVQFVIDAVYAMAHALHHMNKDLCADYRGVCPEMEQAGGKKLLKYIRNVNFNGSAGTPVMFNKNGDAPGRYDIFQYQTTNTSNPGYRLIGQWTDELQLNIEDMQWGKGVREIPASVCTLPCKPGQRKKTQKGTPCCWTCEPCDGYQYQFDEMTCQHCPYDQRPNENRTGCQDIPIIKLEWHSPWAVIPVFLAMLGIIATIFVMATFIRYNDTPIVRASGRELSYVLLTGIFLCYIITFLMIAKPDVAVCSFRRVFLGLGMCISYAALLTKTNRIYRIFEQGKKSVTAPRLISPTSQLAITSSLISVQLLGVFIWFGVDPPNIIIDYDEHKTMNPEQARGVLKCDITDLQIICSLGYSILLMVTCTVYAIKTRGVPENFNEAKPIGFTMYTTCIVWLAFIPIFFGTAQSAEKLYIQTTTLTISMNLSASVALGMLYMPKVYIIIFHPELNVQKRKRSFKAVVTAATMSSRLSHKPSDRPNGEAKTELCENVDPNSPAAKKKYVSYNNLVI
How it was run: (§1)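 Compounds were tested at concentrations up to 100 µM for agonist or antagonist effects. Assays used RGT cells, which are AV12-664 cells coexpressing GLAST and recombinant human mGlu1a, mGlu5a, mGlu4a or mGlu7a.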

[2] = biological target: Metabotropic glutamate receptor 1 (Homo sapiens) (UniProt Q13255); assay: Antagonist activity against human mGluR1a assessed as effect on cAMP production in RGT cells upto 100 uM; format: functional, cell-based; how it was run: as §1
Sequence of Metabotropic glutamate receptor 1 (Homo sapiens) (Q13255 19-1194 limits assumed): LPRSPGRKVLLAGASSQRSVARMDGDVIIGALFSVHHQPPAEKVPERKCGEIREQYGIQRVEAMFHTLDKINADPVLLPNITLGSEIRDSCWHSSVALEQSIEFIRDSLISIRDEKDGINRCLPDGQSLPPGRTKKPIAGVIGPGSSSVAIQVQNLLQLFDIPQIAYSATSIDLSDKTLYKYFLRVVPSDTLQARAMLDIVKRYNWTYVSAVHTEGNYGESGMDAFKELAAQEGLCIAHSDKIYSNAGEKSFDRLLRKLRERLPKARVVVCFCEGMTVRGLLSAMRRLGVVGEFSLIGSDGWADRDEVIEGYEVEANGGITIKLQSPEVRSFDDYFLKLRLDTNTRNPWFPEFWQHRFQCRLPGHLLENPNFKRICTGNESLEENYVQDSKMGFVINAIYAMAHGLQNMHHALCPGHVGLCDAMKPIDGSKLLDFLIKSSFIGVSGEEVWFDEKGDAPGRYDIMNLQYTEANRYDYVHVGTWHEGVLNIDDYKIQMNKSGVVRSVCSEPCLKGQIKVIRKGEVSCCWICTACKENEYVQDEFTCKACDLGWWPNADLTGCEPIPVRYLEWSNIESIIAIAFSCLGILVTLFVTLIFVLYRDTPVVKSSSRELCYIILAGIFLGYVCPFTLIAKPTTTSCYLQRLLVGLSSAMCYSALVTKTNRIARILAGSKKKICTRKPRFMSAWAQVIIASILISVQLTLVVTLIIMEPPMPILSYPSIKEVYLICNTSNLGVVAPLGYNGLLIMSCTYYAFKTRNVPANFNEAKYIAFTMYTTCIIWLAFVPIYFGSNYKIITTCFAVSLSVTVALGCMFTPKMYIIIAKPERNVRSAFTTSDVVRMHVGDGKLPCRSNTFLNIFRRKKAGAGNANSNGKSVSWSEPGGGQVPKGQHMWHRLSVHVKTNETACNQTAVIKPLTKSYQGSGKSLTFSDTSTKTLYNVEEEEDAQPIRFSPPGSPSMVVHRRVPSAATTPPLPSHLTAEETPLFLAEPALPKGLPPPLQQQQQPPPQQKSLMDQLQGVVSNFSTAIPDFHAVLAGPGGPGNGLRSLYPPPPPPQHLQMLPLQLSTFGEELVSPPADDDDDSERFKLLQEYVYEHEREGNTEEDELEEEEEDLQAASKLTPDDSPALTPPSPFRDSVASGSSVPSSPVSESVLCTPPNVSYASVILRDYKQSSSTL

[3] = biological target: Metabotropic glutamate receptor 5 (Homo sapiens) (UniProt P41594); assay: Agonist activity at human mGluR5a assessed as effect on cAMP production in RGT cells upto 100 uM; format: functional, cell-based; how it was run: as §1
Sequence of Metabotropic glutamate receptor 5 (Homo sapiens) (P41594 21-1212 limits assumed): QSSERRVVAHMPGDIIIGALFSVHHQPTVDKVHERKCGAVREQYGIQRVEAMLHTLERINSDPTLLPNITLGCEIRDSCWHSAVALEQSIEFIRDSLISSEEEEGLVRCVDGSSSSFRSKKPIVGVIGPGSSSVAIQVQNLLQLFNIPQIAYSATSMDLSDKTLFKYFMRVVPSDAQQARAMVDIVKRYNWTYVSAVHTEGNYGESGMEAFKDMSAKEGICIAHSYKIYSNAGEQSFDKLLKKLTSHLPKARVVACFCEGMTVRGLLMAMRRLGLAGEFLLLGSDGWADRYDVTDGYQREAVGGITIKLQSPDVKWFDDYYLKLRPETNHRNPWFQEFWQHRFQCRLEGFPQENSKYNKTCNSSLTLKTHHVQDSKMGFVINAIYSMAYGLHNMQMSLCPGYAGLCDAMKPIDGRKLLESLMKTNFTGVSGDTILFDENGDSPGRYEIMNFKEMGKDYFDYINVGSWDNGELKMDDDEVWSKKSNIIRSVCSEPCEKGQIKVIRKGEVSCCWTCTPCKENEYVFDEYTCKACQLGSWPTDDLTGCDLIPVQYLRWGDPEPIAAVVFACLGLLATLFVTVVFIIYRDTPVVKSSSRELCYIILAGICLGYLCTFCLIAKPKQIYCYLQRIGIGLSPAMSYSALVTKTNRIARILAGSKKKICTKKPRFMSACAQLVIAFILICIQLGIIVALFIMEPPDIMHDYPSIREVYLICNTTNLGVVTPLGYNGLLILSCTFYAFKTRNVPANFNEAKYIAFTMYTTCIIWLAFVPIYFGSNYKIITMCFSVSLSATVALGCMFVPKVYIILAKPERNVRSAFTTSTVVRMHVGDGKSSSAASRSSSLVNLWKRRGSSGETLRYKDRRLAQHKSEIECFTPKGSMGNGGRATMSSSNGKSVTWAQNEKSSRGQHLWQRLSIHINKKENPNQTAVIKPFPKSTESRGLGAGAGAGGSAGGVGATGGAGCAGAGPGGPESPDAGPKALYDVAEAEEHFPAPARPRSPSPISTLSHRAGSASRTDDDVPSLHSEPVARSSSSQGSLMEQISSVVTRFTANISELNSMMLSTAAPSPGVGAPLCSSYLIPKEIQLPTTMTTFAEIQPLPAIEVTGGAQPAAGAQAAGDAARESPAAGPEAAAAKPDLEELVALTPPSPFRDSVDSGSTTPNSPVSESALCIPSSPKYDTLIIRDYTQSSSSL

[4] = biological target: Metabotropic glutamate receptor 7 (Homo sapiens) (UniProt Q14831); assay: Agonist activity at human mGluR7a assessed as effect on cAMP production in RGT cells upto 100 uM; format: functional, cell-based; how it was run: as §1
[5] = biological target: Metabotropic glutamate receptor 4 (Homo sapiens) (UniProt Q14833); assay: Antagonist activity against human mGluR4a assessed as effect on cAMP production in RGT cells upto 100 uM; format: functional, cell-based; how it was run: as §1
Sequence of Metabotropic glutamate receptor 4 (Homo sapiens) (Q14833 whole entry): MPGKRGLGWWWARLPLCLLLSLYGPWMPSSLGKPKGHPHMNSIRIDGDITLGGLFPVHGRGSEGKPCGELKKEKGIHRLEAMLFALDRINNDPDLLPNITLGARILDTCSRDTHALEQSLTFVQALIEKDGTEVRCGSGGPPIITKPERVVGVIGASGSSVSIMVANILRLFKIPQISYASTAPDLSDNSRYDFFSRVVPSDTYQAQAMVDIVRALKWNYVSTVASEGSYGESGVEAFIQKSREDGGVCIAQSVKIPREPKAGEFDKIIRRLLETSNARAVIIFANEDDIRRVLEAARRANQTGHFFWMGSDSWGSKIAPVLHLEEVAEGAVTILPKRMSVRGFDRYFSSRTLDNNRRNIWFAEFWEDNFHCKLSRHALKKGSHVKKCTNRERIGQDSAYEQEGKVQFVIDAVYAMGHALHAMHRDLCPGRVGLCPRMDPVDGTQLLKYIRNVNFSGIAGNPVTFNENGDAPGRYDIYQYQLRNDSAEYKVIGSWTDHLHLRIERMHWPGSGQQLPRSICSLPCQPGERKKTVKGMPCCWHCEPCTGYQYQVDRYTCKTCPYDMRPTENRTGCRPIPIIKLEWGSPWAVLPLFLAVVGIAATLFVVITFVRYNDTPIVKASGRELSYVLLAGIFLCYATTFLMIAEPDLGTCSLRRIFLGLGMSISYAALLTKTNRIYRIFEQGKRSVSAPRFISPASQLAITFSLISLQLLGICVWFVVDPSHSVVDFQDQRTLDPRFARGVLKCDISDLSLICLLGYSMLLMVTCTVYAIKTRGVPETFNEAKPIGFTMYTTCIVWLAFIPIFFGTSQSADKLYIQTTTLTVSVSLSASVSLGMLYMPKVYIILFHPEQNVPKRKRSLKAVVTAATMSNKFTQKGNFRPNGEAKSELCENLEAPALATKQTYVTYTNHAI

[6] = biological target: Metabotropic glutamate receptor 1 (Homo sapiens) (UniProt Q13255); assay: Agonist activity at human mGluR1a assessed as effect on cAMP production in RGT cells upto 100 uM; format: functional, cell-based; how it was run: as §1
[7] = biological target: Metabotropic glutamate receptor 4 (Homo sapiens) (UniProt Q14833); assay: Agonist activity at human mGluR4a assessed as effect on cAMP production in RGT cells upto 100 uM; format: functional, cell-based; how it was run: as §1
[8] = biological target: Metabotropic glutamate receptor 5 (Homo sapiens) (UniProt P41594); assay: Antagonist activity against human mGluR5a assessed as effect on cAMP production in RGT cells upto 100 uM; format: functional, cell-based; how it was run: as §1
[9] = tested on: Rattus norvegicus; assay: AUC (0-24h) in Fischer 344 rat at 10 mg/kg, po; format: ADME, organism-based, Plasma; parameters: time < 24 hr, dose 10 mg/kg, route oral; conditions: rat, in vivo, 24 h
How it was run: (§2)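 Male Fischer 344 rats fasted overnight, food returned 4 h post dose, water ad libitum. Doses were in water brought to pH 7 with NaOH, given i.v. (2.5 or 10 mg/kg) or p.o. (10 mg/kg). Nine rats per dose group, three per time point, with blood taken over 0.08–24 h. Plasma measured by LC/MS/MS.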

[10] = tested on: Rattus norvegicus; assay: Cmax in Fischer 344 rat at 10 mg/kg, po; format: ADME, organism-based; parameters: dose 10 mg/kg, route oral; conditions: in vivo; how it was run: as §2
[11] = tested on: Rattus norvegicus; assay: Plasma concentration in Fischer 344 rat at 10 mg/kg, po after 0.5 hrs; format: ADME, organism-based; parameters: dose 10 mg/kg, route oral; conditions: in vivo
How it was run: (§3)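 Plasma levels in fasted male Fischer 344 rats after a 10 mg/kg oral dose in pH 7 water (NaOH), quantified by positive-ion electrospray LC/MS/MS. Main protocol sampled at 0.08/0.25–24 h, n=3 rats per time point. A variant oral-only arm used n=6 rats with samples at 0.5, 1, 2, 3, 4 and 6 h.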

[12] = tested on: Rattus norvegicus; assay: Plasma concentration in Fischer 344 rat at 10 mg/kg, po after 6 hrs; format: ADME, organism-based; parameters: dose 10 mg/kg, route oral; conditions: in vivo; how it was run: as §3
[13] = tested on: Rattus norvegicus; assay: (§4) Tmax in Fischer 344 rat at 10 mg/kg, po; format: ADME, organism-based; parameters: dose 10 mg/kg, route oral; conditions: rat, in vivo; how it was run: as §2
[14] = tested on: Rattus norvegicus; assay: Plasma concentration in Fischer 344 rat at 10 mg/kg, po after 3 hrs; format: ADME, organism-based; parameters: dose 10 mg/kg, route oral; conditions: in vivo; how it was run: as §3
[15] = tested on: Rattus norvegicus; assay: Plasma concentration in Fischer 344 rat at 10 mg/kg, po after 4 hrs; format: ADME, organism-based; parameters: dose 10 mg/kg, route oral; conditions: in vivo; how it was run: as §3
[16] = tested on: Rattus norvegicus; assay: Plasma concentration in Fischer 344 rat at 10 mg/kg, po after 1 hrs; format: ADME, organism-based; parameters: dose 10 mg/kg, route oral; conditions: in vivo; how it was run: as §3
[17] = tested on: Rattus norvegicus; assay: Plasma concentration in Fischer 344 rat at 10 mg/kg, po after 2 hrs; format: ADME, organism-based; parameters: dose 10 mg/kg, route oral; conditions: in vivo; how it was run: as §3
[18] = tested on: Rattus norvegicus; assay: Reduction of PCP-induced ambulations in Sprague-Dawley rat at 10 mg/kg, po; format: functional; parameters: scale not given: the % may be the effect or the level left
How it was run: (§5)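 Male Sprague-Dawley rats (225-274 g) fasted 12-18 h and habituated 30 min to the test cage. Test drug or vehicle was given orally 2 h before PCP (5 mg/kg s.c.) or 0.9% NaCl. Horizontal photobeam breaks were counted over 60 min, n=8-13 per group.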

[19] = AUC (0-24h) in Fischer 344 rat at 10 mg/kg, iv; format: ADME, organism-based; parameters: time < 24 hr, dose 10 mg/kg, route intravenous; conditions: plasma; how it was run: as §2
[20] = biological target: Metabotropic glutamate receptor 2 (Homo sapiens, UniProt Q14416); assay: Agonist activity at human mGluR2 assessed as effect on cAMP production in RGT cells; format: functional, cell-based
How it was run: (§6)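 cAMP second-messenger responses measured in RGT cells. These are non-neuronal AV12-664 cells coexpressing the glutamate transporter GLAST, to minimize glutamate activity, plus the recombinant human receptor (mGlu2, mGlu3 or mGlu8). Agonist EC50 determined.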

[21] = Tmax in Fischer 344 rat at 10 mg/kg, iv; format: ADME, organism-based; parameters: dose 10 mg/kg, route intravenous; conditions: in vivo; how it was run: as §2
[22] = biological target: T1, Metabotropic glutamate receptor 3 (Homo sapiens, UniProt Q14832); assay: Displacement of [3H]LY341495 from human recombinant mGluR3 in RGT cells; format: cell-based
T1 sequence (Q14832 whole entry): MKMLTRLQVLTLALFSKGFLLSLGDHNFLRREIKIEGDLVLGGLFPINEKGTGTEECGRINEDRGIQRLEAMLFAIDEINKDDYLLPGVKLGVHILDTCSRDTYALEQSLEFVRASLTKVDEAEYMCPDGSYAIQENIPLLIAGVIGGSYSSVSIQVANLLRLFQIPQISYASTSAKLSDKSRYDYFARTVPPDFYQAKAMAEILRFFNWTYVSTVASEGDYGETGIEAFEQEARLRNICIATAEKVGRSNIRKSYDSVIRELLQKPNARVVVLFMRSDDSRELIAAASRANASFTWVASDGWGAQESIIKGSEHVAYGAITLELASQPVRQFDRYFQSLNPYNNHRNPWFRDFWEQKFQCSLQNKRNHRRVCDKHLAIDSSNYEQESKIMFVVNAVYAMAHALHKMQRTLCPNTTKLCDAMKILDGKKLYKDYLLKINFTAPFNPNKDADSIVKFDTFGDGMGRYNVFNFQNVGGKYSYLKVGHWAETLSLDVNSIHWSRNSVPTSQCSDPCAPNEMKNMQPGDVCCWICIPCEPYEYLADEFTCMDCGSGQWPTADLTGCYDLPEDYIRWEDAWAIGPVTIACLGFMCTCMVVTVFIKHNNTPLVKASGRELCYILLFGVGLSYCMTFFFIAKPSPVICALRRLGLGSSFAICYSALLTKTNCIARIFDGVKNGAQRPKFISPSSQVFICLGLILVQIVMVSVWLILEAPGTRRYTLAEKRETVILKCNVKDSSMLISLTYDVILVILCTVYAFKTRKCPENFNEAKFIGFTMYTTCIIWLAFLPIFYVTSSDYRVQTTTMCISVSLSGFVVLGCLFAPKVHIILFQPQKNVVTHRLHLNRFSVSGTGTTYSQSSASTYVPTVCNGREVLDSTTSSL
How it was run: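 Radioligand binding on membranes carrying recombinant human mGlu2 or mGlu3, displacing the antagonist [3H]LY341495. Ki was calculated from IC50 by the Cheng-Prusoff equation. Values are the mean of at least three separate experiments.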

[23] = Oral bioavailability in Fischer 344 rat at 10 mg/kg, po; format: ADME, organism-based; conditions: in vivo; how it was run: as §2
[24] = Plasma concentration in rat at 10 mg/kg, po after 24 hrs; format: ADME, organism-based; parameters: dose 10 mg/kg, route oral; how it was run: as §3
[25] = tested on: Rattus norvegicus; assay: Cmax in Fischer 344 rat at 10 mg/kg, iv; format: ADME, organism-based; parameters: dose 10 mg/kg, route intravenous; conditions: in vivo; how it was run: as §2
[26] = tested on: Rattus norvegicus; assay: Inhibition of PCP-induced ambulations in Sprague-Dawley rat after oral administration; format: functional; how it was run: as §5
[27] = Plasma concentration in Fischer 344 rat at 10 mg/kg, po after 8 hrs; format: ADME, organism-based; parameters: dose 10 mg/kg, route oral; how it was run: as §3
[28] = as §4; format: ADME, organism-based; parameters: dose 10 mg/kg, route oral; conditions: Fischer 344, rat, in vivo; how it was run: as §2
[29] = Plasma concentration in Fischer 344 rat at 10 mg/kg, po after 16 hrs; format: ADME, organism-based; parameters: dose 10 mg/kg, route oral; how it was run: as §3
[30] = biological target: T1, Metabotropic glutamate receptor 3; assay: Agonist activity at human mGluR3 assessed as effect on cAMP production in RGT cells; format: functional, cell-based; how it was run: as §6
[31] = tested on: Rattus norvegicus; assay: Reduction of PCP-induced ambulations in Sprague-Dawley rat at 3 mg/kg, po; format: functional; parameters: scale not given: the % may be the effect or the level left; how it was run: as §5
[32] = biological target: Metabotropic glutamate receptor 8 (Homo sapiens, UniProt O00222); assay: Agonist activity at human mGluR8 assessed as effect on cAMP production in RGT cells; format: functional, cell-based; how it was run: as §6

Activity [1]	Activity [2]	Activity [3]	Activity [4]	Activity [5]	Activity [6]	Activity [7]	Activity [8]	AUC [9]	Cmax [10]	Cp [11]	Cp [12]	Cp [14]	Cp [15]	Cp [16]	Cp [17]	SMILES	further results
inactive	inactive	inactive	inactive	inactive	inactive	inactive	inactive	–	–	–	–	–	–	–	–	N[C@@]1(C(=O)O)CO[C@H]2[C@H](C(=O)O)[C@H]21	–
inactive	inactive	inactive	inactive	inactive	inactive	inactive	inactive	–	–	–	–	–	–	–	–	N[C@@]1(C(=O)O)CC[C@H]2[C@H](C(=O)O)[C@H]21	–

Continued, molecule first:

SMILES	Activity [1]	Activity [2]	Activity [3]	Activity [4]	Activity [5]	Activity [6]	Activity [7]	Activity [8]	AUC [9]	Cmax [10]	Cp [11]	Cp [12]	Cp [14]	Cp [15]	Cp [16]	Cp [17]	further results
N[C@@]1(C(=O)O)CS[C@H]2[C@H](C(=O)O)[C@H]21	inactive	inactive	inactive	inactive	inactive	inactive	inactive	inactive	–	–	–	–	–	–	–	–	–
N[C@@]1(C(=O)O)C[S+]([O-])[C@H]2[C@H](C(=O)O)[C@H]21 (stereo in doubt; (-)-11)	–	–	–	–	–	–	–	–	1100 ng·h/mL	400 ng/mL	325 ng/mL	71.8 ng/mL	229 ng/mL	77 ng/mL	367 ng/mL	258 ng/mL	Tmax [13]: 60 min
N[C@@]1(C(=O)O)C[S+]([O-])[C@H]2[C@H](C(=O)O)[C@H]21 (stereo in doubt; (+)-11)	–	–	–	–	–	–	–	–	13000 ng·h/mL	7500 ng/mL	7495 ng/mL	311 ng/mL	699 ng/mL	726 ng/mL	3244 ng/mL	2895 ng/mL	Activity [18]: 98%; AUC(0-t) at 24 h [19]: 13000 ng·h/mL; EC50 [20]: 0.089 nM; Tmax [21]: 0 h; Ki [22]: 0.17 nM; bioavailability [23]: 100%; concentration at 24 h [24]: 3 ng/mL; Cmax [25]: 29000 ng/mL; ED50 [26]: 2.3 mg/kg; concentration at 8 h [27]: 202 ng/mL; Tmax [28]: 30 min; concentration at 16 h [29]: 34 ng/mL; EC50 [30]: 1.4 nM; Activity [31]: 98%; EC50 [32]: 3070 nM
